Source: ChEMBL document CHEMBL4400578, “Spirocyclic and Bicyclic 8-Nitrobenzothiazinones for Tuberculosis with Improved Physicochemical and Pharmacokinetic Properties” (ACS Med Chem Lett, 2019)
In brackets after ≈: the same amount, converted by molar mass.

Assays:
[1] = Selectivity ratio of MIC90 for inhibition of DprE1-mediated growth of Mycobacterium tuberculosis H37Rv to MIC90 for inhibition of DprE1-mediated growth of Mycobacterium tuberculosis CDC1551
[2] = Stability of the compound in plasma (unknown origin); assay type: ADME, cell-free
[3] = Intrinsic clearance in human liver microsomes at 2.5 uL preincubated for 5 mins followed by NADPH addition and measured by LC-MS/MS analysis; assay type: ADME, Microsome; settings: read-out: CLH
[4] = Protein binding in plasma (unknown origin) measured after 5 hrs by equilibrium dialysis method; assay type: ADME, cell-free; settings: read-out: PPB (converted)
[5] = Half life in mouse liver microsomes at 2.5 uL preincubated for 5 mins followed by NADPH addition and measured by LC-MS/MS analysis; assay type: ADME, Microsome
[6] = Kinetic aqueous solubility of the compound in pH 7.4 phosphate buffer incubated for 4.5 hrs under shaking condition by LC-MS/MS analysis; assay type: physicochemical; settings: read-out: Kinetic_solubility
Outline: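 Kinetic solubility measured in phosphate-buffered saline at pH 7.4, with compound quantified by LC–MS/MS.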

[7] = Intrinsic clearance in mouse liver microsomes at 2.5 uL preincubated for 5 mins followed by NADPH addition and measured by LC-MS/MS analysis; assay type: ADME, Microsome; settings: read-out: CLH
[8] = target: T1, Decaprenylphosphoryl-beta-D-ribose oxidase (Mycobacterium tuberculosis (strain ATCC 25618 / H37Rv)) (UniProt P9WJF1); test: Inhibition of Mycobacterium tuberculosis H37Rv DprE1 assessed as reduction in bacterial growth measured after 7 to 10 days by broth microdilution method
T1 sequence (whole entry): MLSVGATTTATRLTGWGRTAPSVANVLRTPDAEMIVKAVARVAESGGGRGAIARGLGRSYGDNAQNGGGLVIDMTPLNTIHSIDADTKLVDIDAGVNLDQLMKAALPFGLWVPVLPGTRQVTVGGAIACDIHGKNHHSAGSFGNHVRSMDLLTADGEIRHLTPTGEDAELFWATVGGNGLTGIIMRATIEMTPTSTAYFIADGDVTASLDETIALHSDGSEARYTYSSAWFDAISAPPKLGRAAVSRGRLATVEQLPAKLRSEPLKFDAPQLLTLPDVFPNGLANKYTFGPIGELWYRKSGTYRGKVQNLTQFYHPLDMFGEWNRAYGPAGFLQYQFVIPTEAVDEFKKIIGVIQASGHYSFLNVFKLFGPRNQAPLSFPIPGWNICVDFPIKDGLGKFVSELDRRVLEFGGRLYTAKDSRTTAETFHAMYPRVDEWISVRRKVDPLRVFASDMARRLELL
Outline: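 Whole-cell growth assay of M. tuberculosis H37Rv in 7H9 broth. MIC is taken as the lowest concentration giving complete inhibition of observable growth.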

[9] = Selectivity ratio of MIC90 for inhibition of DprE1-mediated growth of Mycobacterium tuberculosis H37Rv to MIC90 for inhibition of DprE1-mediated growth of Mycobacterium tuberculosis Erdman
[10] = Half life in […] microsomes at 2.5 uL preincubated for 5 mins followed by NADPH addition and measured by LC-MS/MS analysis; assay type: ADME, Liver, Microsome
[11] = Cmax in specific pathogen free ICR mouse at 2 mg/kg, iv by LC/TSQ-MS analysis; assay type: ADME, organism-based; parameters: dose 2 mg/kg, route intravenous; settings: in vivo
Outline: (§1)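 ICR mice dosed once with compound, intravenously at 2 mg/kg or orally at 10 mg/kg. Plasma pharmacokinetic parameters derived per route: AUC, Cmax, clearance, mean residence time, Vd, terminal elimination half-life, and oral bioavailability from the p.o. versus i.v. comparison.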

[12] = Terminal half life in specific pathogen free ICR mouse at 10 mg/kg, po by LC/TSQ-MS analysis; assay type: ADME, organism-based; settings: in vivo, read-out: beta t1/2 (converted); outline: as §1
[13] = Mean residence time in specific pathogen free ICR mouse at 2 mg/kg, iv by LC/TSQ-MS analysis; assay type: ADME, organism-based; settings: in vivo; outline: as §1
[14] = Oral bioavailability in specific pathogen free ICR mouse at 10 mg/kg by LC/TSQ-MS analysis; assay type: ADME, organism-based; settings: in vivo; outline: as §1
[15] = Cmax in specific pathogen free ICR mouse at 10 mg/kg, po by LC/TSQ-MS analysis; assay type: ADME, organism-based; parameters: dose 10 mg/kg, route oral; settings: in vivo; outline: as §1
[16] = AUC in specific pathogen free ICR mouse at 10 mg/kg, po by LC/TSQ-MS analysis; assay type: ADME, organism-based; settings: in vivo; outline: as §1
[17] = AUC in specific pathogen free ICR mouse at 2 mg/kg, iv by LC/TSQ-MS analysis; assay type: ADME, organism-based; settings: in vivo; outline: as §1
[18] = Intrinsic clearance in specific pathogen free ICR mouse at 2 mg/kg, iv by LC/TSQ-MS analysis; assay type: ADME, organism-based; settings: in vivo
[19] = Volume of distribution in specific pathogen free ICR mouse at 2 mg/kg, iv by LC/TSQ-MS analysis; assay type: ADME, organism-based; settings: in vivo; outline: as §1
[20] = Terminal half life in specific pathogen free ICR mouse at 2 mg/kg, iv by LC/TSQ-MS analysis; assay type: ADME, organism-based; settings: in vivo, read-out: beta t1/2 (converted); outline: as §1
[21] = Mean residence time in specific pathogen free ICR mouse at 10 mg/kg, po by LC/TSQ-MS analysis; assay type: ADME, organism-based; settings: in vivo; outline: as §1
[22] = Ratio of test compound kinetic aqueous solubility to PBTZ169 kinetic aqueous solubility; assay type: physicochemical; settings: buffer

In the case of `O=c1nc(N2CCC3(CC2)CC3)sc2c([N+](=O)[O-])cc(C(F)(F)F)cc12`, the Selectivity ratio [1] is reported as < 4, the Stability [2] is reported as 93.3% and the microsomal CLint [3] is reported as 16.1 µL/min/mg. It also gave a fraction unbound at 5 h [4] of 0.006, a half-life [5] of 8.33 min and a solubility kinetic at 4.5 h [6] of 0.3 µg/mL (≈ 0.778 µM). For the same compound, the microsomal CLint [7] was 83.3 µL/min/mg, the MIC [8] was 16 nM (≈ 0.00617 µg/mL) and the Selectivity ratio [9] was < 4. It also gave a half-life [10] of 43 min.

For `O=c1nc(N2CC3CCC2CN3CC2CCCCC2)sc2c([N+](=O)[O-])cc(C(F)(F)F)cc12` (stereo unspecified), the Selectivity ratio [1] was < 4, the Stability [2] was 102% and the microsomal CLint [3] was 22.7 µL/min/mg. The fraction unbound at 5 h [4] was 0.001, the half-life [5] was 27.3 min and the solubility kinetic at 4.5 h [6] was < 0.029 µg/mL. For the same compound, the microsomal CLint [7] was 25.4 µL/min/mg, the MIC [8] was 32 nM (≈ 0.0154 µg/mL) and the Selectivity ratio [9] was < 4. It also gave a half-life [10] of 30.6 min.

For `O=c1nc(N2CCN(CC3CCCCC3)CC2)sc2c([N+](=O)[O-])cc(C(F)(F)F)cc12` [MACOZINONE], the Selectivity ratio [1] was < 4, the Stability [2] was 88.7% and the microsomal CLint [3] was 16.5 µL/min/mg. For the same compound, the fraction unbound at 5 h [4] was 0.001, the half-life [5] was 34.4 min and the solubility kinetic at 4.5 h [6] was < 0.01 µg/mL. For the same compound, the microsomal CLint [7] was 20.1 µL/min/mg, the MIC [8] was 2 nM (≈ 0.000913 µg/mL) and the Selectivity ratio [9] was < 4. It also gave a half-life [10] of 43 min.

In the case of `O=c1nc(N2C[C@@H]3[C@H](C2)[C@H]3NCC2CCCCC2)sc2c([N+](=O)[O-])cc(C(F)(F)F)cc12`, the Cmax [11] is reported as 483 ng/mL, the half-life [12] is reported as 131 min and the MRT [13] is reported as 2.24 h. The Selectivity ratio [1] was < 4, the bioavailability [14] was 27.4% and the Stability [2] was 91.4%. It also gave a microsomal CLint [3] of 9.05 µL/min/mg, a Cmax [15] of 195 ng/mL and an AUC [16] of 791 ng·h/mL. It also gave a fraction unbound at 5 h [4] of 0.005, a half-life [5] of 65.2 min and a solubility kinetic at 4.5 h [6] of 4.8 µg/mL (≈ 10.2 µM). The microsomal CLint [7] was 10.6 µL/min/mg, the AUC [17] was 576 ng·h/mL and the CL [18] was 58.2 mL/min/kg. For the same compound, the Vd [19] was 12.8 L/kg, the MIC [8] was 32 nM (≈ 0.015 µg/mL) and the Selectivity ratio [9] was < 4. It also gave a half-life [10] of 76.6 min, a half-life [20] of 152 min and an MRT [21] of 3.09 h.

For `O=c1nc(N2CCC3(CCN(CC4CCCCC4)C3)C2)sc2c([N+](=O)[O-])cc(C(F)(F)F)cc12` (stereo unspecified), the Selectivity ratio [1] was < 4, the MIC [8] was 256 nM (≈ 0.127 µg/mL) and the Selectivity ratio [9] was < 4.

For `O=c1nc(N2[C@@H]3C[C@H]2CN(CC2CCCCC2)C3)sc2c([N+](=O)[O-])cc(C(F)(F)F)cc12`, the Selectivity ratio [1] was < 4, the MIC [8] was 128 nM (≈ 0.06 µg/mL) and the Selectivity ratio [9] was < 4.

For `O=c1nc(N2CCCC3(CCCCN3CC3CCCCC3)C2)sc2c([N+](=O)[O-])cc(C(F)(F)F)cc12` (stereo unspecified), the Selectivity ratio [1] was < 4, the MIC [8] was 1020 nM (≈ 0.537 µg/mL) and the Selectivity ratio [9] was < 4.

With `O=c1nc(N2C[C@H]3C[C@@H]2CN3CC2CCCCC2)sc2c([N+](=O)[O-])cc(C(F)(F)F)cc12` the Ratio [22] was 1600, the Selectivity ratio [1] was < 4 and the Stability [2] was 81.9%. For the same compound, the microsomal CLint [3] was 26.1 µL/min/mg, the fraction unbound at 5 h [4] was 0.004 and the half-life [5] was 7.05 min. For the same compound, the solubility kinetic at 4.5 h [6] was 14.6 µg/mL (≈ 31.2 µM), the microsomal CLint [7] was 98.4 µL/min/mg and the MIC [8] was 64 nM (≈ 0.03 µg/mL). For the same compound, the Selectivity ratio [9] was < 4 and the half-life [10] was 26.6 min.

For `O=c1nc(N2CC3(CN(CC4CCCCC4)C3)C2)sc2c([N+](=O)[O-])cc(C(F)(F)F)cc12`, the Selectivity ratio [1] was < 4, the MIC [8] was 256 nM (≈ 0.12 µg/mL) and the Selectivity ratio [9] was < 4.

For `O=c1nc(N2CC3(CCN(CC4CCCCC4)CC3)C2)sc2c([N+](=O)[O-])cc(C(F)(F)F)cc12`, the Selectivity ratio [1] was < 4, the MIC [8] was 1020 nM (≈ 0.508 µg/mL) and the Selectivity ratio [9] was < 4.

For `O=c1nc(N2CCC3(CCN(CC4CCCCC4)C3)CC2)sc2c([N+](=O)[O-])cc(C(F)(F)F)cc12`, the Selectivity ratio [1] was < 4, the MIC [8] was 128 nM (≈ 0.0654 µg/mL) and the Selectivity ratio [9] was < 4.

In the case of `O=c1nc(N2CCC3(CC2)CN(CC2CCCCC2)C3)sc2c([N+](=O)[O-])cc(C(F)(F)F)cc12`, the Selectivity ratio [1] is reported as < 4, the MIC [8] is reported as 512 nM (≈ 0.254 µg/mL) and the Selectivity ratio [9] is reported as < 4.

For `O=c1nc(N2C[C@H]3C[C@@H](C2)N3CC2CCCCC2)sc2c([N+](=O)[O-])cc(C(F)(F)F)cc12`, the Selectivity ratio [1] was < 4, the MIC [8] was 128 nM (≈ 0.06 µg/mL) and the Selectivity ratio [9] was < 4.
